From ChEMBL document CHEMBL1146453, “Insecticidal sesquiterpene pyridine alkaloids from Maytenus chiapensis” (J Nat Prod, 2004)
In brackets after ≈: the same amount, converted by molar mass. Activity calls are given as the source filed them. The rule behind the calls is not given here.

Legend:
Myzus persicae = test: Antifeedant activity against Myzus persicae; assay type: functional, organism-based
How it was run: (§1)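 Choice feeding test on sixth-instar S. littoralis larvae and apterous adult M. persicae. Larvae reared on artificial diet, aphids on bell pepper plants, both at 22 ± 1 °C, >70% RH, 16:8 h L:D. Read-out is percent feeding inhibition (larvae) or settling inhibition (aphids). Actives above 50% went to dose–response, with EC50 taken from linear regression of %FR or %SI on log dose.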

Spodoptera littoralis [1] = test: Antifeedant activity against Spodoptera littoralis L6 larvae assessed as biomass gain relative to control; assay type: functional; parameters: concentration or dose not given beside the values
How it was run: (§2)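 Sixth-instar S. littoralis larvae reared on artificial diet at 22 ± 1 °C, >70% RH, 16:8 h L:D, dosed orally. Food consumption and biomass gain were recorded. Post-ingestive effects were tested by ANCOVA of biomass gain with food consumption as covariate.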

Spodoptera littoralis [2] = test: Antifeedant activity against Spodoptera littoralis L6 larvae assessed as nutritional consumption relative to control; assay type: functional; parameters: concentration or dose not given beside the values; how it was run: as §2
Spodoptera littoralis [3] = test: Antifeedant activity against Spodoptera littoralis L6 larvae; assay type: functional, organism-based; how it was run: as §1
Spodoptera littoralis [4] = test: Antifeedant activity against Spodoptera littoralis L6 larvae treated orally; assay type: functional, organism-based; how it was run: as §2
[5] = Cytotoxicity against CHO cells by MTT assay; assay type: cell-based, Cricetulus griseus; conditions: chinese hamster, read-out: LD50 (the source's name)
How it was run: (§3)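 Sf9 cells (S. frugiperda pupal ovarian tissue) and CHO cells were cultured and scored for viability by an adapted MTT colorimetric assay. LD50, the dose giving 50% viability, was calculated for active compounds.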

[6] = Cytotoxicity against Spodoptera frugiperda Sf9 cells by MTT assay; assay type: cell-based; conditions: read-out: LD50 (the source's name); how it was run: as §3

Row | Structure (SMILES) | Activity (Myzus persicae) | Activity (Spodoptera littoralis [1]) | Activity (Spodoptera littoralis [2]) | EC50 (Spodoptera littoralis [3]) | Activity (Spodoptera littoralis [4]) | CC50 [5] | CC50 [6]
1 | CC(=O)OC[C@]12[C@H](OC(C)=O)[C@H](OC(C)=O)[C@@H]3[C@@H](OC(C)=O)[C@@]14O[C@@]3(C)COC(=O)c1cccnc1CCC(C)(O)C(=O)O[C@@H]([C@H](OC(=O)c1ccccc1)[C@@H]2OC(=O)c1ccccc1)[C@]4(C)O (some centres not stated) | inactive | 96% | 87% | 3.9 ×10⁻² ug/cm2 | inactive | > 100 µg/mL | > 100 µg/mL
2 | CC(=O)OC[C@]12[C@H](OC(C)=O)[C@H](OC(C)=O)[C@@H]3[C@@H](OC(C)=O)[C@@]14O[C@@]3(C)COC(=O)c1cccnc1C(C)C(C)C(=O)O[C@@H]([C@H](O)[C@@H]2OC(C)=O)[C@]4(C)O (some centres not stated) | inactive | 101% | 94% | > 50 microg/cm2 | – | > 100 µg/mL | 57.5 µg/mL (≈ 75.3 µM)
3 | CC(=O)OC[C@]12[C@H](OC(C)=O)C(=O)[C@@H]3[C@@H](OC(C)=O)[C@@]14O[C@@]3(C)COC(=O)c1cccnc1CCC(C)(O)C(=O)O[C@@H]([C@H](OC(=O)c1ccccc1)[C@@H]2OC(=O)c1ccccc1)[C@]4(C)O (some centres not stated) | inactive | 93% | 92% | 6.6 ×10⁻² ug/cm2 | inactive | > 100 µg/mL | 78.7 µg/mL (≈ 87.2 µM)
4 | CC(=O)OC[C@]12[C@H](OC(C)=O)C(=O)[C@@H]3[C@@H](OC(C)=O)[C@@]14O[C@@]3(C)COC(=O)c1cccnc1CCC(C)(O)C(=O)O[C@@H]([C@H](OC(=O)c1ccccc1)[C@@H]2OC(C)=O)[C@]4(C)O (some centres not stated) [ALATAMINE] | inactive | 118% | 117% | 5.2 ×10⁻³ ug/cm2 | inactive | > 100 µg/mL | > 100 µg/mL
5 | CC(=O)OC[C@]12[C@H](OC(C)=O)[C@H](OC(C)=O)[C@@H]3[C@@H](OC(C)=O)[C@@]14O[C@@]3(C)COC(=O)c1cccnc1CCC(C)(O)C(=O)O[C@@H]([C@H](OC(C)=O)[C@@H]2OC(C)=O)[C@]4(C)O (some centres not stated) [ALATUSININE] | inactive | 111% | 125% | 1.6 ×10⁻⁴ ug/cm2 | inactive | > 100 µg/mL | 73.2 µg/mL (≈ 89.1 µM)
6 | CC(=O)OC[C@]12[C@H](OC(C)=O)[C@H](OC(C)=O)[C@@H]3[C@@H](OC(C)=O)[C@@]14O[C@@]3(C)COC(=O)c1cccnc1C(C)C(C)C(=O)O[C@@H]([C@H](O)[C@@H]2OC(=O)c1ccccc1)[C@]4(C)O (some centres not stated) [EBENIFOLINE E I] | inactive | 83% | 81% | 0.72 microg/cm2 | inactive | > 100 µg/mL | 78.8 µg/mL (≈ 95.4 µM)
7 | CC(=O)OC[C@]12[C@H](OC(C)=O)[C@H](OC(C)=O)[C@@H]3[C@@H](OC(C)=O)[C@@]14O[C@@]3(C)COC(=O)c1cccnc1CCC(C)C(=O)O[C@@H]([C@H](OC(C)=O)[C@@H]2OC(C)=O)[C@]4(C)O (some centres not stated) [EUONINE] | inactive | 98% | 111% | 1.8 ×10⁻⁴ ug/cm2 | inactive | > 100 µg/mL | 48.4 µg/mL (≈ 60 µM)
8 | CC(=O)OC[C@]12[C@H](OC(C)=O)[C@H](OC(C)=O)[C@@H]3[C@@H](OC(C)=O)[C@@]14O[C@@]3(C)COC(=O)c1cccnc1C(C)C(C)C(=O)O[C@@H]([C@H](OC(C)=O)[C@@H]2OC(C)=O)[C@]4(C)O (some centres not stated) [EUONYMINE] | inactive | 105% | 102% | > 50 microg/cm2 | – | > 100 µg/mL | 49.6 µg/mL (≈ 61.6 µM)
9 | CC(=O)OC[C@]12[C@H](OC(C)=O)[C@H](OC(C)=O)[C@@H]3[C@@H](OC(C)=O)[C@@]14O[C@@]3(C)COC(=O)c1cccnc1C(C)C(C)C(=O)O[C@@H]([C@H](OC(C)=O)[C@@H]2OC(=O)c1ccccc1)[C@]4(C)O (some centres not stated) [MAYTEINE] | inactive | 112% | 146% | > 50 microg/cm2 | – | > 100 µg/mL | > 100 µg/mL
10 | CC(=O)OC[C@]12[C@H](OC(C)=O)[C@H](OC(C)=O)[C@@H]3[C@@H](OC(C)=O)[C@@]14O[C@@]3(C)COC(=O)c1cccnc1CCC(C)(O)C(=O)O[C@@H]([C@H](OC(=O)c1ccccc1)[C@@H]2OC(C)=O)[C@]4(C)O (some centres not stated) [WILFORDINE] | inactive | 93% | 109% | 2.3 ×10⁻⁴ ug/cm2 | inactive | > 100 µg/mL | 86.2 µg/mL (≈ 97.6 µM)
